Measurements reported in ChEMBL document CHEMBL4411332, “Deciphering the Role of Intramolecular Networking in Cholic Acid-Peptide Conjugates on the Lipopolysaccharide Surface in Combating Gram-Negative Bacterial Infections” (J Med Chem, 2019).
Converted amounts (≈) assume the structure as drawn. The source made the active and inactive calls. The calls are words filed in the database; no cut-off is given here.

Tested on: Escherichia coli
Assay: Antibacterial activity against Escherichia coli by broth dilution assay
Format: functional
Procedure, shortened: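 MIC99 by broth-dilution assay; antibacterial and culture details are in the Supporting Information.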

SMILES | MIC99
C[C@H](N)C(=O)NCC(=O)O[C@@H]1CC[C@@]2(C)[C@@H](C1)C[C@@H](OC(=O)CNC(=O)[C@H](C)N)[C@@H]1[C@@H]2C[C@H](OC(=O)CNC(=O)[C@H](C)N)[C@]2(C)[C@@H]([C@H](C)CCC(=O)OCc3ccccc3)CC[C@@H]12 | 8 to 128 µM (≈ 7.06 to 113 µg/mL)
C[C@H](CCC(=O)OCc1ccccc1)[C@H]1CC[C@H]2[C@@H]3[C@H](OC(=O)CNC(=O)CN)C[C@@H]4C[C@H](OC(=O)CNC(=O)CN)CC[C@]4(C)[C@H]3C[C@H](OC(=O)CNC(=O)CN)[C@]12C | 8 to 128 µM (≈ 6.73 to 108 µg/mL)
C[C@H](CCC(=O)OCc1ccccc1)[C@H]1CC[C@H]2[C@@H]3[C@H](OC(=O)CNC(=O)[C@@H](N)Cc4ccc(O)cc4)C[C@@H]4C[C@H](OC(=O)CNC(=O)[C@@H](N)Cc5ccc(O)cc5)CC[C@]4(C)[C@H]3C[C@H](OC(=O)CNC(=O)[C@@H](N)Cc3ccc(O)cc3)[C@]12C | inactive
